Experimental findings from the RNAGym collection of RNA variant scans (doi:10.1126/science.aae0568) are described below.

B1: tRNA (parent)
chain: GUUCCGUUGGCGUAAUGGUAACGCGUCUCCCUCCUAAGGAGAAGACUGCGGGUUCGAGUCCCGUACGGAACG

This sample holds only a part of the variants without activity. Some results are limits rather than exact numbers.

The variants in this series derive from B1. Nature of the series: yeast fitness relative to wild type (ratio to wild type); higher = fitter; tRNA-Arg(CCU), competitive growth, 37 C, YPD. An outline of the steps:
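Amplicons of the tRNA-Arg(CCU) gene were sequenced, 100-nucleotide paired-end, from the start population and from each end population of a pooled yeast competition. The competition, in six parallel replicates, lasted 24 hours in YPD at 37°C. Fitness relative to wild type was calculated from changes in genotype frequencies. Genotypes had to have ≥ 100 starting reads, and estimates < 0.5 were set to 0.5.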
For the variant GUUCCGUUGGCGUAAUGGUAACGCGUCUACCUGCUAAGGAGAAGACUGCGGGUUCGAGUCUCGUACGGAACG, the yeast fitness amounted to 0.619.

GUUCCGUUGGCGUAAUGGUAACGCGUCUACCUCCUAAGGAGAAGAUUGCGGGUUCGGGUCCCGUACGGAACG: the yeast fitness is at most 0.5.

GUUCCGUUGGCGUAAUGGUAACGCGUCUACCUCCCAAGGAGAAGACUGCAGGUUCGAGUCCCGUACGGAACG: the yeast fitness is at most 0.5.

As to GUUCCGUUGGCGUAAUGGUAACGCGUCUACCUUCUAAGGAGAAGACAGCGGGUUCGAGUCCCGUACGGAACG, the yeast fitness is at most 0.5.

Turning to GUUCCGUUGGCGUAAUGGUAACGCGUCUACCCCCUAAGGAGAAGACUGAGGGUUCGAGUCCCGUACGGAACG, the yeast fitness was at most 0.5.

For GUUCCGUUGGCGUAAUGGUAACGCGUCUACCUCCCAAGGAGAAGACUGCGGGUUCGAGUCCCGUACGGAACG, the yeast fitness is at most 0.5.

GUUCCGUUGGCGUAAUGGUAACGCGUCUACCUUCUAAGGAGAAGACUGCGGGUUCGAGUCCAGUACGGCACG: the yeast fitness is at most 0.5.

Consider GUUCCGUUGGCGUAAUGGUAACGCGUCUACCUUCUAAGGAGAAGACUGCGGGUUGGAGUCCCGUACGGAACG, for which the yeast fitness was determined as 0.633.

In the case of GUUCCGUUGGCGUAAUGGUAACGCGUCUACCUCCUAAGGAGAAGACCGCGGGUUCGCGACCCGUACGGAACG, the yeast fitness was at most 0.5.

In the case of GUUCCGUUGGCGUAAUGGUAACGCGUCUACCUCCGAAGGAGAAGACUGCGGGUUGGAGUCCCGUACGACACG, the yeast fitness was at most 0.5.

Turning to GUUCCGUUGGCGUAAUGGUAACGCGUCUACCUCCAAAGGAGAAGACUGCGGGUUCGAGUCCCGUACCGAACG, the yeast fitness is at most 0.5.

Take GUUCCGUUGGCGUAAUGGUAACGCGUCUACCUCCUAAGGAAAAGACUGCGGGUUCGAGUCCCGUACGGAACG: the yeast fitness was 0.551.

GUUCCGUUGGCGUAAUGGUAACGCGUCUACCUCCUAAGGAGAAGACUGCGGGUUCGAGUCUCGUACGGAACG: the yeast fitness was found to be 0.647.

Consider GUUCCGUUGGCGUAAUGGUAACGCGUCUACCUCCUAAGGAGAAGACUGCGGGUUCGAGUCGCGUACGGAACG, for which the yeast fitness was at most 0.5.

With GUUCCGUUGGCGUAAUGGUAACGCGUCUACCUCUUAAGGAGAAGACUCCGGGUUCGAGUCCCGUACGGAACG, the yeast fitness was at most 0.5.

As to GUUCCGUUGGCGUAAUGGUAACGCGUCUACCUCCUAAGGAGAAGACUGCGGGUUCGAGUCCCGCACGGCACG, the yeast fitness is at most 0.5.

For the variant GUUCCGUUGGCGUAAUGGUAACGCGUCUACCUCCUAAGGAGAAGACUGCGGGUUCGAGUCGCGUAUGGUACG, the yeast fitness is at most 0.5.

GUUCCGUUGGCGUAAUGGUAACGCGUCUACCUCCUAAGGAGAAGACUGCGGGUUCGAGUCGCGUACGGAUCG: the yeast fitness is at most 0.5.

Turning to GUUCCGUUGGCGUAAUGGUAACGCGUCUACCUCCUAAGGAGAAGACUGCGGGUUCGAGUGCCGUACGGAACG, the yeast fitness turned out to be 0.584.

For the variant GUUCCGUUGGCGUAAUGGUAACGCGUCUACCUCCUAAGGAGAAGACUGCGGGUUCCAGUCACGUACGGAACG, the yeast fitness is at most 0.5.

On to GUUCCGUUGGCGUAAUGGUAACGCGUCUACCUCCUAAGGAGAAGACUGCGGGUUCGAGUCCUGUACGAAACG, for which the yeast fitness is at most 0.5.

As to GUUCCGUUGGCGUAAUGGUAACGCGUCUACCUCCUAAGGAGAAGACUCCGGGUUCGAGUCCCGUACGGAGCG, the yeast fitness is 0.54.

For GUUCCGUUGGCGUAAUGGUAACGCGUCUACCUGCCAAGGAGAAGACUGCGGGUUCGAGUCCCGUAUGGAACG, the yeast fitness is at most 0.5.

With GUUCCGUUGGCGUAAUGGUAACGCGUCUGCCUCCUGAGGAGAAGACUGCGGGUUCGAGUCCCGUACGGAACG, the yeast fitness was 0.548.

For the variant GUUCCGUUGGCGUAAUGGUAACGCGUCUACCUCCUAAGGAGAAGACUACGGGUUCGAGUCCCGUACGGAACG, the yeast fitness turned out to be 0.688.

For GUUCCGUUGGCGUAAUGGUAACGCGUCUACCUCCUAAGGAGAAGACUCCGGGUUCGAGUCCCGUACGGAACG, the yeast fitness was 0.613.

Regarding GUUCCGUUGGCGUAAUGGUAACGCGUCUACCCCCAAAGGAGAAGACUGCGGGUUCGAGUCCCGUACGGAACG, the yeast fitness was at most 0.5.

With GUUCCGUUGGCGUAAUGGUAACGCGUCUACCUCCUAAGGAGAAGACUGCGGGUUCGAGCCCCGUACGGAACG, the yeast fitness is 0.688.

With GUUCCGUUGGCGUAAUGGUAACGCGUCUACCUCUUUAGGAGAAGACUGCGGGUUCGAGUCUCGUACUGAACG, the yeast fitness was at most 0.5.

GUUCCGUUGGCGUAAUGGUAACGCGUCUACCUCCUAAGGAGAAGACUGCGGGUUGGAGUCCCGUGCGGAACG: the yeast fitness is 0.57.

With GUUCCGUUGGCGUAAUGGUAACGCGUCUACCUCCUAAGGAGAAGAAUGCGGGUUCGAGUCCCGUACGGAGCG, the yeast fitness is at most 0.5.

On to GUUCCGUUGGCGUAAUGGUAACGCGUCUACCCCCUAAGGAGUAGACUGCGGGUUCGAGUCCCGUAAGGCACG, for which the yeast fitness is at most 0.5.

On to GUUCCGUUGGCGUAAUGGUAACGCGUCUACCUCCAAAGGAGAAGACUGCGGGUUCGAGUCCCGUACGGAUCG, for which the yeast fitness stood at 0.716.

As to GUUCCGUUGGCGUAAUGGUAACGCGUCUACCUCCUAAAGAGAAGACUGCGGGUUCGAGUCCCGUACGGAACG, the yeast fitness came to 0.764.

As for GUUCCGUUGGCGUAAUGGUAACGCGUCUACCUCCUAAGGAGAAGACUGCGGGUUCGAGUCCCGCACGGAACG, the yeast fitness came out at 0.632.

Take GUUCCGUUGGCGUAAUGGUAACGCGUCUACCUCCUAAGGAGAAGACUGCGGGUUCGAGUACCGUAGGGAACG: the yeast fitness is at most 0.5.

GUUCCGUUGGCGUAAUGGUAACGCGUCUACCUCCUAAGGAGAAGACUGUGGGUUCGAGUCCUGUACGGAACG: the yeast fitness was found to be 0.562.

For GUUCCGUUGGCGUAAUGGUAACGCGUCUACCUCCCAAGGUGAAGACUGCGGGUUCGAGUCCCGUACGGAACG, the yeast fitness was 0.639.
